Fewer inactive variants are shown than the library holds.
B1: tRNA (parent)
chain: GUUCCGUUGGCGUAAUGGUAACGCGUCUCCCUCCUAAGGAGAAGACUGCGGGUUCGAGUCCCGUACGGAACG

Variants of: B1
Assay: yeast fitness relative to wild type (ratio to wild type); higher = fitter; tRNA-Arg(CCU), competitive growth, 37 C, YPD
Method in brief: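 Genotype frequency changes were the basis for Darwinian fitness relative to wild type. The frequencies came from 100-nucleotide paired-end sequencing of gene amplicons from the start population and each end population of pooled yeast strains with tRNA-Arg(CCU) gene variants at the native locus. Competition ran in YPD at 37°C for 24 hours in six replicates, genotypes needed ≥ 100 starting reads, and estimates < 0.5 were set to 0.5.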
U32C G38A gave a yeast fitness of 0.962.
In the case of C31G A37C G52C C61A C66U, the yeast fitness is reported as 0.527.
In the case of C33U A43G C66U, the yeast fitness is reported as 0.544.
Variant C31A A42G has a yeast fitness of 0.766.
For C30U U35A G51A, the yeast fitness was ≤ 0.5.
For C33U G39C U59C C61A C62U, the yeast fitness was ≤ 0.5.
Variant C33U C62G A69C has a yeast fitness of 0.595.
With C33G A36C C49A C60G A70U the yeast fitness was ≤ 0.5.
U32C U35C A37U G52A C66A showed a yeast fitness of 0.719.
With C31G A57C C62G the yeast fitness was 0.703.
Variant U32C G58C has a yeast fitness of 0.884.
Variant C31U A37C has a yeast fitness of 0.761.
In the case of U32G C33A U47A, the yeast fitness is reported as ≤ 0.5.
For C31U A69C A70U, the yeast fitness was 0.747.
For U32C C46G C62U, the yeast fitness was 0.733.
For C30U U32A A36U A37U C62U, the yeast fitness was ≤ 0.5.
In the case of U32A U54C, the yeast fitness is reported as 0.629.
Work on C31A A43U A57G yielded a yeast fitness of 0.559.
For C31U A45C C61G A65C, the yeast fitness was ≤ 0.5.
Work on C31U G63C G67C A69U yielded a yeast fitness of 0.511.
With C31U C62U G63A the yeast fitness was 0.617.
For C31G A45U U47A G67A, the yeast fitness was ≤ 0.5.
For C31G U35A G56A G63A, the yeast fitness was ≤ 0.5.
For C33U G44A C61U, the yeast fitness was 0.675.
Variant C31G A40G C46A has a yeast fitness of 0.618.
Variant C31A U54C has a yeast fitness of 0.562.
For U32C C61G A69C, the yeast fitness was ≤ 0.5.
C33U G48A A69C showed a yeast fitness of 0.705.
With C31U G48C U59A G67C A69C the yeast fitness was ≤ 0.5.
In the case of C31G C46G G58C, the yeast fitness is reported as 0.928.
With C33U C49A G63C the yeast fitness was ≤ 0.5.
With C33G U35G A37C A43C G44A U64C the yeast fitness was ≤ 0.5.
In the case of C33U C55A C66U, the yeast fitness is reported as 0.562.
In the case of C31A A37U C49A C55U, the yeast fitness is reported as ≤ 0.5.
For U32C G68A, the yeast fitness was 0.921.
In the case of U32C G68U, the yeast fitness is reported as 0.877.
In the case of C31U C34U G38A G44C, the yeast fitness is reported as ≤ 0.5.
In the case of C33U G39A A70U, the yeast fitness is reported as ≤ 0.5.
For C31G C55G A65G, the yeast fitness was ≤ 0.5.
With C31U U54A C62G G68C the yeast fitness was ≤ 0.5.
For C31A C33G A42C G48A U54A, the yeast fitness was ≤ 0.5.
C31U A42G C55U gave a yeast fitness of 0.511.
With C31A C49A C60U the yeast fitness was ≤ 0.5.
Work on C33A A40U yielded a yeast fitness of 0.741.
C31U U47A gave a yeast fitness of 0.817.
C33U A36C U64C showed a yeast fitness of 0.648.
For C33A C34A G56A, the yeast fitness was ≤ 0.5.
For U32A A57U, the yeast fitness was 0.558.
For C33G A43C G68A, the yeast fitness was ≤ 0.5.
With U32A A42C the yeast fitness was 0.817.
In the case of C33U A65C, the yeast fitness is reported as 0.664.
Work on C33A G39C G41C G44C yielded a yeast fitness of 0.549.
With U32C G48A U53G the yeast fitness was ≤ 0.5.
In the case of C33U A36C, the yeast fitness is reported as 0.517.
For C33A G38C G50A U64C, the yeast fitness was ≤ 0.5.
In the case of C31G A45U C49G A70U, the yeast fitness is reported as ≤ 0.5.
With U32G U35A A36G C66U the yeast fitness was ≤ 0.5.
In the case of C31U U32G C33G G58C, the yeast fitness is reported as ≤ 0.5.
For U32A C66A, the yeast fitness was 0.614.
With C33A A43U C49A the yeast fitness was 0.591.
Variant C31G C66U has a yeast fitness of 0.867.
Work on C33A G68C yielded a yeast fitness of 0.744.
For U32C C34G A65U A70G, the yeast fitness was ≤ 0.5.
With C33A U35C C46U C49U G52C C61U C66U the yeast fitness was ≤ 0.5.
C31G U35C C46U showed a yeast fitness of 0.582.
U32A C61G C66G gave a yeast fitness of 0.576.
In the case of U32C A37C G38A G63A, the yeast fitness is reported as 0.533.
With U32G C34A G38A A70G the yeast fitness was ≤ 0.5.
For C33U A43U C49G G50C C61U U64C C66U, the yeast fitness was ≤ 0.5.
With C31G G63C A65C the yeast fitness was ≤ 0.5.
With C31G A45C A65U the yeast fitness was ≤ 0.5.
For C31A U59A A70C, the yeast fitness was ≤ 0.5.
Variant U32C C33U has a yeast fitness of 0.659.
With C31U A69U A70C the yeast fitness was 0.778.
For C31G A45G G56U, the yeast fitness was 0.561.
C33U C61A showed a yeast fitness of 0.52.
With C31G G51C C61U the yeast fitness was ≤ 0.5.
In the case of C31U C61G C66G, the yeast fitness is reported as ≤ 0.5.
Work on U32G G63C yielded a yeast fitness of 0.571.
With U32A A36U A70G the yeast fitness was ≤ 0.5.
C31U G41U G56A showed a yeast fitness of 0.686.
For C31G C46G G50A, the yeast fitness was 0.552.
For C31A G56A G67A A69U, the yeast fitness was ≤ 0.5.
In the case of U32C C60G A65C, the yeast fitness is reported as 0.501.
C31A C49U gave a yeast fitness of 0.867.
With C31G A45U G58U C62U the yeast fitness was ≤ 0.5.
In the case of C31G G44C G52C C60G, the yeast fitness is reported as ≤ 0.5.
Work on C30U G58C G63C yielded a yeast fitness of 0.57.
With U32A C33G C60A the yeast fitness was ≤ 0.5.
Variant C33A U47A has a yeast fitness of 0.777.
U32C G52A gave a yeast fitness of 0.76.
With C33G G44A G56A the yeast fitness was ≤ 0.5.
Variant C33U C66U has a yeast fitness of 0.651.
Variant U32G A57C C62G C66G has a yeast fitness of 0.567.
In the case of C33A C62U G67A, the yeast fitness is reported as ≤ 0.5.
In the case of C31A A57U, the yeast fitness is reported as 0.626.
For C31U A40C G56C, the yeast fitness was ≤ 0.5.
In the case of U32C C33A G51C G68A, the yeast fitness is reported as ≤ 0.5.
Variant U32A G58C A69U has a yeast fitness of 0.56.
With U32C C33G G67C the yeast fitness was ≤ 0.5.
With C33G C61U the yeast fitness was 0.711.
With C33G C61A the yeast fitness was 0.607.
In the case of C33U, the yeast fitness is reported as 0.694.
Work on C33G yielded a yeast fitness of 0.743.
With C33A the yeast fitness was 0.795.
In the case of U32C A37C G39C, the yeast fitness is reported as ≤ 0.5.
With U32C A37U C49G A70U the yeast fitness was 0.664.
Variant C31G A45G has a yeast fitness of 0.809.
With C33G A40G G51C C61U the yeast fitness was ≤ 0.5.
With C33G C49G C55U the yeast fitness was ≤ 0.5.
In the case of C31A A36G, the yeast fitness is reported as 0.78.
In the case of C31U C60A G67A, the yeast fitness is reported as ≤ 0.5.
For U32A U64A G67A, the yeast fitness was ≤ 0.5.
In the case of U32G A37U U64C, the yeast fitness is reported as ≤ 0.5.
With C33U A40U G56C the yeast fitness was ≤ 0.5.
Variant C31G U47G C49G has a yeast fitness of 0.647.
In the case of C31G A37U G39C A42C, the yeast fitness is reported as ≤ 0.5.
For C31G A43G C49U C61A, the yeast fitness was ≤ 0.5.
Variant C31U C46U G51A has a yeast fitness of 0.968.
U32A A70C showed a yeast fitness of 0.741.
In the case of U32A C61A A65U, the yeast fitness is reported as ≤ 0.5.
C33G G63A gave a yeast fitness of 0.6.
For C33U C34A G50A C62U A70C, the yeast fitness was ≤ 0.5.
For U32A G39A U54A, the yeast fitness was ≤ 0.5.
In the case of C31G A36U G39A, the yeast fitness is reported as ≤ 0.5.
With C33G A57G C61G A65G C66U the yeast fitness was ≤ 0.5.
In the case of C31G C61G, the yeast fitness is reported as 0.623.
C31U A40U U54C gave a yeast fitness of 0.541.
Variant U32C G51A has a yeast fitness of 0.851.
Variant U32C C46U has a yeast fitness of 0.862.
With U32C G48A A57C the yeast fitness was ≤ 0.5.
With C31A C33A the yeast fitness was 0.509.
In the case of C33U A45G C49A U53A, the yeast fitness is reported as ≤ 0.5.
For C31G A37C C60U, the yeast fitness was ≤ 0.5.
For C33U C34U G39C, the yeast fitness was 0.605.
With U32G A36U the yeast fitness was 0.697.
With C33G A42G G52A the yeast fitness was ≤ 0.5.
In the case of C31U C33U A42C C49U A65C, the yeast fitness is reported as ≤ 0.5.
U32A A36U G44C A45G gave a yeast fitness of 0.516.
With C33U A43U C49G G50C C61U the yeast fitness was ≤ 0.5.
With C31U C61A C62U A65U the yeast fitness was ≤ 0.5.
With U32A G63A the yeast fitness was 0.748.
U32A G63C gave a yeast fitness of 0.626.
With C31U G51A G56C G67C the yeast fitness was 0.526.
For C31A C33G A36U C60U U64G A65U A69C, the yeast fitness was ≤ 0.5.
With C31U A40G G48C A57U U59A A69C the yeast fitness was ≤ 0.5.
For C31A U35C G41A A57G, the yeast fitness was ≤ 0.5.
For U32C G38C G68C A69C, the yeast fitness was 0.589.
C33A C60G gave a yeast fitness of 0.613.
For C33U G39C G51A C60G, the yeast fitness was ≤ 0.5.
For C31G U64C G67A, the yeast fitness was ≤ 0.5.
In the case of C33A A65G A69C, the yeast fitness is reported as ≤ 0.5.
With C31G C34G A45U G63C the yeast fitness was ≤ 0.5.
Variant C31U C34A has a yeast fitness of 0.863.
U32C A42C C46U gave a yeast fitness of 0.63.
With C31U U35C A40G A65U the yeast fitness was ≤ 0.5.
In the case of C33G C55G G67A, the yeast fitness is reported as ≤ 0.5.
In the case of C31U U47G A65U, the yeast fitness is reported as ≤ 0.5.
With U32C A65U G67A the yeast fitness was 0.646.
In the case of U32A C55A C61U, the yeast fitness is reported as 0.536.
For C33G U54C C62A G68C, the yeast fitness was ≤ 0.5.
U32C G56A showed a yeast fitness of 1.07.
In the case of C31U C55G C62U, the yeast fitness is reported as ≤ 0.5.
For C30U U35A A69U, the yeast fitness was ≤ 0.5.
For C33G U53C, the yeast fitness was ≤ 0.5.
For U32C A36C, the yeast fitness was 0.756.
For C31A A40C G52A G68C, the yeast fitness was ≤ 0.5.
